Series [1] is described as follows: Aqueous solubility of the compound at 1 mM by UV spectroscopic assay. The following applies: buffer. In kind it is physicochemical. In a few lines:
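Modified UV-spectroscopic method on the free base. A 1 mM DMSO stock was diluted to 4, 8, 12, 16 and 20 μM (2% DMSO in water) to build calibration curves. Each compound was suspended in medium to saturation, centrifuged at 8000 rpm for 10 min and filtered. Absorbance was read at 280 nm, 25 °C, and concentration was taken from the calibration best-fit line.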

The subject of series [2] is Plasmodium falciparum. Nature of the series: Antimalarial activity against chloroquine /mefloquine/pyrimethamine-resistant Plasmodium falciparum C235 by malaria SYBR green 1-based fluorescence (MSF) assay. In kind it is functional, organism-based.
Series [3] has as its system Plasmodium falciparum. Nature of the series: Antimalarial activity against chloroquine-resistant/mefloquine-sensitive Plasmodium falciparum W2 by malaria SYBR green 1-based fluorescence (MSF) assay. In kind it is functional, organism-based.
Series [4] has as its system Plasmodium falciparum. The series can be described thus: Antimalarial activity against chloroquine-sensitive/mefloquine-resistant Plasmodium falciparum D6 by malaria SYBR green 1-based fluorescence (MSF) assay. In kind it is functional, organism-based.
The test system of series [5] is Plasmodium falciparum. The series can be described thus: Antigametocytocidal activity against Plasmodium falciparum NF54-pfs16-[…] early (1 to 3) gametocyte assessed as viability after 72 hrs by MitoTracker Red CM-H2XRos/micro-plate confocal imaging system. In kind it is functional, organism-based. The conditions noted are these: NF54, 72 h.
Series [6] has as its system Plasmodium falciparum. Nature of the series: Antigametocytocidal activity against Plasmodium falciparum NF54-pfs16-[…] late (4 to 6) gametocyte assessed as viability after 72 hrs by MitoTracker Red CM-H2XRos/micro-plate confocal imaging system. In kind it is functional, organism-based. The conditions noted are these: NF54, 72 h.
Series [7] concerns Plasmodium falciparum. The series can be described thus: Antigametocytocidal activity against Plasmodium falciparum NF54-pfs16-[…] late (4 to 6) gametocyte assessed as viability at 40 uM after 72 hrs by MitoTracker Red CM-H2XRos/micro-plate confocal imaging system. In kind it is functional. The conditions noted are these: NF54, 72 h.
The test system of series [8] is Plasmodium falciparum. Nature of the series: Antigametocytocidal activity against Plasmodium falciparum NF54-pfs16-[…] late (4 to 6) gametocyte assessed as viability at 120 uM after 72 hrs by MitoTracker Red CM-H2XRos/micro-plate confocal imaging system. In kind it is functional. The conditions noted are these: NF54, 72 h.
Series [9] deals with Intercellular adhesion molecule 1 (Homo sapiens) (UniProt P05362). Nature of the series: Inhibition of human type O erythrocyte ICAM1-mediated Plasmodium falciparum infection with at 50 uM.
Sequence of Intercellular adhesion molecule 1 (Homo sapiens) (P05362 whole entry): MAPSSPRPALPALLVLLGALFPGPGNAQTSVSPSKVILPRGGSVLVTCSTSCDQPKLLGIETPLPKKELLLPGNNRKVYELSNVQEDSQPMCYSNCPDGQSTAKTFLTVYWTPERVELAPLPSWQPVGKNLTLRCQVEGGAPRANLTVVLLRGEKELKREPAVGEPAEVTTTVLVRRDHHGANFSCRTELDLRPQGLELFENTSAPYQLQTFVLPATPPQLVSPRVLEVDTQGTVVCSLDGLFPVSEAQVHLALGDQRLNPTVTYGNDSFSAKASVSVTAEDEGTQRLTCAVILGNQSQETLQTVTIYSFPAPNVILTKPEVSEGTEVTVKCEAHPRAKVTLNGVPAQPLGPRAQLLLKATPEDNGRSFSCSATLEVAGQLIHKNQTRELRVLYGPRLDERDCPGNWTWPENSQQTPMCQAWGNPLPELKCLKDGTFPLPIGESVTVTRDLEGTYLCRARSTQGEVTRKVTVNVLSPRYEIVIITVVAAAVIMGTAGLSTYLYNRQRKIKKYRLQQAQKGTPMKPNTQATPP

In brackets after ≈: the same amount, converted by molar mass. Bounds are passed on as bounds.

A word on the solubility: it is how much of the substance goes into solution per volume. Usually IC50 stands for the midpoint of a concentration-inhibition curve. In series [1], `O=c1c(O)c(-c2ccc(O)c(O)c2)oc2c(CNCCc3c(Cl)cccc3Cl)c(O)cc(O)c12` came in with a solubility at 1000 µM of 199 µM (≈ 100 µg/mL). Also, the IC50 in the series on Plasmodium falciparum [2] turned out to be 150 nM; in the series with Plasmodium falciparum [3], 230 nM; in the series with Plasmodium falciparum [4], 160 nM.
Turning to `O=c1c(O)c(-c2ccc(O)c(O)c2)oc2c(CNCc3ccco3)c(O)cc(O)c12`, the solubility at 1000 µM in series [1] stood at 40 µM (≈ 16.5 µg/mL). Besides, the IC50 in the series on Plasmodium falciparum [2], with Plasmodium falciparum [3] and in the series on Plasmodium falciparum [4] was above 2230 nM throughout.
On to `O=c1c(O)c(-c2ccc(O)c(O)c2)oc2c(CNCc3ccc(Cl)cc3)c(O)cc(O)c12`, for which, in series [1], the solubility at 1000 µM came out at 110 µM (≈ 50.1 µg/mL). Also, the IC50 in the series with Plasmodium falciparum [2] came out at 430 nM; with Plasmodium falciparum [3], 590 nM; in the series on Plasmodium falciparum [4], 370 nM.
In the case of `O=c1c(O)c(-c2ccc(O)c(O)c2)oc2c(CNCc3ccc(F)cc3)c(O)cc(O)c12`, the solubility at 1000 µM in series [1] is 212 µM (≈ 93.2 µg/mL). In addition, the results for the IC50 in the series with Plasmodium falciparum [2], with Plasmodium falciparum [3] and with Plasmodium falciparum [4] were 700 nM, 720 nM and 410 nM, respectively.
With `COc1ccc(C[C@H](N)C(=O)N[C@H]2[C@@H](O)[C@H](n3cnc4c(N(C)C)ncnc43)O[C@@H]2CO)cc1` [PUROMYCIN], the values for the IC50 in the series with Plasmodium falciparum [5] and in the series with Plasmodium falciparum [6] were 175 nM and 194 nM, respectively.
In series [1], `O=c1c(O)c(-c2ccc(O)c(O)c2)oc2c(CNCCc3ccccc3Cl)c(O)cc(O)c12` gave a solubility at 1000 µM of 85 µM (≈ 39.9 µg/mL). Further, the IC50 in the series with Plasmodium falciparum [2] came out at 260 nM; with Plasmodium falciparum [3] it was 290 nM; in the series on Plasmodium falciparum [4], 250 nM.
In the case of `O=c1c(O)c(-c2ccc(O)c(O)c2)oc2c(CNCc3ccccc3)c(O)cc(O)c12`, in series [1], the concentration in solution (solubility at 1000 µM) came to 49 µM (≈ 20.6 µg/mL). Besides, the IC50 in the series on Plasmodium falciparum [2], with Plasmodium falciparum [3] and in the series on Plasmodium falciparum [4] was above 2180 nM in each case.
Usually inhibition stands for how much of the control response was suppressed. For `O=c1c(O)c(-c2ccc(O)c(O)c2)oc2c(CNCCc3cccc(Cl)c3)c(O)cc(O)c12`, the inhibition at 40 µM in the series on Plasmodium falciparum [7] was 100%. The same compound gave a solubility at 1000 µM in series [1] of 199 µM (≈ 93.5 µg/mL). The IC50 stood at 6790 nM with Plasmodium falciparum [5], 80 nM in the series with Plasmodium falciparum [2], 79 nM with Plasmodium falciparum [3] and 69 nM in the series with Plasmodium falciparum [4].
Compound `O=c1c(O)c(-c2ccc(O)c(O)c2)oc2c(CNCCc3ccc(Cl)cc3)c(O)cc(O)c12` had a solubility at 1000 µM in [1] of 99 µM (≈ 46.5 µg/mL). The IC50 amounted to 1200 nM in the series with Plasmodium falciparum [2], 1900 nM in the series on Plasmodium falciparum [3] and 830 nM in the series on Plasmodium falciparum [4].
For `O=c1c(O)c(-c2ccc(O)c(O)c2)oc2c(CNCCc3ccc(F)cc3)c(O)cc(O)c12`, the solubility at 1000 µM in series [1] was found to be 136 µM (≈ 61.7 µg/mL). The IC50 was 150 nM in the series with Plasmodium falciparum [2], 290 nM with Plasmodium falciparum [3] and 140 nM in the series with Plasmodium falciparum [4].
Take `C[C@@H]1CC[C@H]2[C@@H](C)C(=O)O[C@@H]3O[C@@]4(C)CC[C@@H]1[C@]32OO4` [ARTEMISININ]: the values for the IC50 in the series with Plasmodium falciparum [2], with Plasmodium falciparum [3] and in the series on Plasmodium falciparum [4] were 13 nM, 7 nM and 9 nM, respectively.
Compound `CN1CCN(Cc2c(O)cc(O)c3c(=O)c(O)c(-c4ccc(O)c(O)c4)oc23)CC1` gave a solubility at 1000 µM in series [1] of 131 µM (≈ 54.3 µg/mL). The IC50 with Plasmodium falciparum [2] was found to be 5300 nM; with Plasmodium falciparum [3] it was 2400 nM; with Plasmodium falciparum [4], 2900 nM.
For `O=c1c(O)c(-c2ccc(O)c(O)c2)oc2c(CNCC3CCCO3)c(O)cc(O)c12` (stereo unspecified), the solubility at 1000 µM in [1] amounted to 39 µM (≈ 16.2 µg/mL). Further, the IC50 in the series on Plasmodium falciparum [2], with Plasmodium falciparum [3] and in the series on Plasmodium falciparum [4] was above 2210 nM throughout.
`O=c1c(O)c(-c2ccc(O)c(O)c2)oc2c(CN3CCCCC3)c(O)c(CN3CCCCC3)c(O)c12`: in [1], the concentration in solution (solubility at 1000 µM) came to 247 µM (≈ 123 µg/mL). Moreover, the IC50 in the series with Plasmodium falciparum [2] is 3100 nM; with Plasmodium falciparum [3], 1200 nM; with Plasmodium falciparum [4] it was 1700 nM.
For `O=c1c(O)c(-c2ccc(O)c(O)c2)oc2c(CNCc3cccc(Cl)c3)c(O)cc(O)c12`, in that order: 107 µM (≈ 48.8 µg/mL), 220 nM, 260 nM and 190 nM.
Regarding `CCN(CC)CCCC(C)Nc1ccnc2cc(Cl)ccc12` (stereo unspecified) [CHLOROQUINE], the inhibition at 120 µM in the series with Plasmodium falciparum [8] was determined as 100%.
In turn, `O=c1c(O)c(-c2ccc(O)c(O)c2)oc2cc(O)cc(O)c12` [QUERCETIN] showed a solubility at 1000 µM in series [1] of 44 µM (≈ 13.3 µg/mL). Further, the IC50 came out at 13000 nM in the series with Plasmodium falciparum [2], 2900 nM in the series on Plasmodium falciparum [3] and 9000 nM in the series on Plasmodium falciparum [4].
Take `O=c1c(O)c(-c2ccc(O)c(O)c2)oc2c(CNCCc3ccc(Cl)cc3Cl)c(O)cc(O)c12`: the inhibition at 40 µM with Plasmodium falciparum [7] was 100%. For the same compound, the concentration in solution in [1] (solubility at 1000 µM) came to 168 µM (≈ 84.7 µg/mL). In addition, the IC50 in the series with Plasmodium falciparum [5] is 9670 nM; in the series on Plasmodium falciparum [2] it was 79 nM; in the series with Plasmodium falciparum [3] it was 71 nM; with Plasmodium falciparum [4] it was 65 nM.
In [1], `O=c1c(O)c(-c2ccc(O)c(O)c2)oc2c(CNCc3cccc(F)c3)c(O)cc(O)c12` displayed a solubility at 1000 µM of 123 µM (≈ 54 µg/mL). In addition, the IC50 is 620 nM in the series with Plasmodium falciparum [2], 690 nM in the series with Plasmodium falciparum [3] and 510 nM in the series on Plasmodium falciparum [4].
In the case of `O[C@@H](c1cc(C(F)(F)F)nc2c(C(F)(F)F)cccc12)[C@H]1CCCCN1` [(S,R)-MEFLOQUINE], the IC50 was found to be 77 nM with Plasmodium falciparum [2] and 7 nM with Plasmodium falciparum [3].
Turning to `Oc1cc(O)c2c(c1)O[C@H](c1ccc(O)c(O)c1)[C@@H](O)C2` [CIANIDANOL], the IC50 in the series with Plasmodium falciparum [2] amounted to 5900 nM; with Plasmodium falciparum [3], 6000 nM; with Plasmodium falciparum [4] it was 6700 nM.
With `C[C@H]1[C@H](OC(=O)CCC(=O)O)O[C@@H]2O[C@@]3(C)CC[C@H]4[C@H](C)CC[C@@H]1[C@@]24OO3` [ARTESUNATE], the IC50 in the series with Plasmodium falciparum [5] was determined as 3 nM.
In [1], `O=c1c(O)c(-c2ccc(O)c(O)c2)oc2c(CNCCc3cccc(F)c3)c(O)cc(O)c12` yielded a solubility at 1000 µM of 275 µM (≈ 125 µg/mL). The IC50 in the series on Plasmodium falciparum [2] came to 88 nM; in the series on Plasmodium falciparum [3] it was 130 nM; in the series with Plasmodium falciparum [4], 69 nM.
The matching figures for `O=c1c(O)c(-c2ccc(O)c(O)c2)oc2c(CNCCc3ccccc3F)c(O)cc(O)c12`: 95 µM (≈ 43.1 µg/mL), 180 nM, 240 nM and 110 nM.
Turning to `O=C(O[C@@H]1Cc2c(O)cc(O)cc2O[C@@H]1c1cc(O)c(O)c(O)c1)c1cc(O)c(O)c(O)c1` [EPIGALOCATECHIN GALLATE], the IC50 stood at 610 nM in the series on Plasmodium falciparum [2], 1400 nM with Plasmodium falciparum [3] and 73 nM in the series with Plasmodium falciparum [4]. This compound also returned an inhibition in [9] of 85%.
Compound `O=c1c(O)c(-c2ccc(O)c(O)c2)oc2c(CNCCc3ccccc3)c(O)cc(O)c12` gave a solubility at 1000 µM in series [1] of 41 µM (≈ 17.9 µg/mL). In addition, the results for the IC50 with Plasmodium falciparum [2], with Plasmodium falciparum [3] and in the series on Plasmodium falciparum [4] were above 2120 nM, above 2120 nM and 2110 nM, respectively.
